Source: ChEMBL document CHEMBL5058577, “EUbOPEN Chemogenomics Library 2 (Multiplex)” (2022)

Tested on: U2OS
Assay: Multiplex assay against U2OS
Format: toxicity, cell-based
Conditions: human
Outline: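 Four dyes were applied at seeding to live cells: Hoechst33342, BioTracker Green Microtubule Cytoskeleton Dye, MitoTracker Red and Annexin V Alexa Fluor 680. Imaging after compound addition used a CQ1 microscope at 37°C and 5% CO2. CellPathfinder machine-learning gating then sorted cells into Hoechst high-intensity objects or normal cells, normal cells into healthy, pyknosed or fragmented nuclei, and pyknosed cells into mitotic or apoptotic, with tubulin, mitochondrial-mass and membrane-permeability phenotypes given as per cents of healthy-nucleus cells.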

[1] = 12 h, 1 µM, compound concentration 1 uM, replicate 1
[2] = 12 h, 1 µM, compound concentration 1 uM, replicate 2
[3] = 12 h, 10 µM, compound concentration 10 uM, replicate 1
[4] = 12 h, 10 µM, compound concentration 10 uM, replicate 2
[5] = 24 h, 1 µM, compound concentration 1 uM, replicate 1
[6] = 24 h, 1 µM, compound concentration 1 uM, replicate 2
[7] = 24 h, 10 µM, compound concentration 10 uM, replicate 1
[8] = 24 h, 10 µM, compound concentration 10 uM, replicate 2
[9] = 48 h, 1 µM, compound concentration 1 uM, replicate 1
[10] = 48 h, 1 µM, compound concentration 1 uM, replicate 2
[11] = 48 h, 10 µM, compound concentration 10 uM, replicate 1
[12] = 48 h, 10 µM, compound concentration 10 uM, replicate 2

CC(/C=C1\SC(=S)N(CCCC(=O)Nc2ccc(C(=O)O)c(O)c2)C1=O)=C\c1ccccc1
Population Apoptotic (%) [1]: 94%
Population Fragmented Nuclei (%) [1]: 26%
Population Healthy Nuclei (%) [1]: 64%
Population Hoechst High Intensity Objects (%) [1]: 3%
Population Membrane Permeable-Phenotype (%) [1]: 4%
Population Mitochondria Different-Phenotype (%) [1]: 1%
Population Mitotic Cells (%) [1]: 5%
Population Normal (%) [1]: 96%
Population Pyknosed Nuclei (%) [1]: 8%
Population Tubulin-Different-Phenotype (%) [1]: 3%
Total Cell Count [1]: 205
Population Apoptotic (%) [2]: 100%
Population Fragmented Nuclei (%) [2]: 12%
Population Healthy Nuclei (%) [2]: 80%
Population Hoechst High Intensity Objects (%) [2]: 4%
Population Membrane Permeable-Phenotype (%) [2]: 3%
Population Mitochondria Different-Phenotype (%) [2]: 2%
Population Mitotic Cells (%) [2]: 0%
Population Normal (%) [2]: 95%
Population Pyknosed Nuclei (%) [2]: 7%
Population Tubulin-Different-Phenotype (%) [2]: 0%
Total Cell Count [2]: 133
Population Apoptotic (%) [3]: 91%
Population Fragmented Nuclei (%) [3]: 28%
Population Healthy Nuclei (%) [3]: 61%
Population Hoechst High Intensity Objects (%) [3]: 3%
Population Membrane Permeable-Phenotype (%) [3]: 12%
Population Mitochondria Different-Phenotype (%) [3]: 2%
Population Mitotic Cells (%) [3]: 8%
Population Normal (%) [3]: 96%
Population Pyknosed Nuclei (%) [3]: 9%
Population Tubulin-Different-Phenotype (%) [3]: 4%
Total Cell Count [3]: 241
Population Apoptotic (%) [4]: 72%
Population Fragmented Nuclei (%) [4]: 16%
Population Healthy Nuclei (%) [4]: 72%
Population Hoechst High Intensity Objects (%) [4]: 0%
Population Membrane Permeable-Phenotype (%) [4]: 4%
Population Mitochondria Different-Phenotype (%) [4]: 1%
Population Mitotic Cells (%) [4]: 27%
Population Normal (%) [4]: 100%
Population Pyknosed Nuclei (%) [4]: 10%
Population Tubulin-Different-Phenotype (%) [4]: 5%
Total Cell Count [4]: 101
Population Apoptotic (%) [5]: 83%
Population Fragmented Nuclei (%) [5]: 25%
Population Healthy Nuclei (%) [5]: 64%
Population Hoechst High Intensity Objects (%) [5]: 3%
Population Membrane Permeable-Phenotype (%) [5]: 4%
Population Mitochondria Different-Phenotype (%) [5]: 1%
Population Mitotic Cells (%) [5]: 16%
Population Normal (%) [5]: 96%
Population Pyknosed Nuclei (%) [5]: 10%
Population Tubulin-Different-Phenotype (%) [5]: 1%
Total Cell Count [5]: 247
Population Apoptotic (%) [6]: 94%
Population Fragmented Nuclei (%) [6]: 9%
Population Healthy Nuclei (%) [6]: 79%
Population Hoechst High Intensity Objects (%) [6]: 1%
Population Membrane Permeable-Phenotype (%) [6]: 10%
Population Mitotic Cells (%) [6]: 5%
Population Normal (%) [6]: 98%
Total Cell Count [6]: 177
Population Apoptotic (%) [7]: 88%
Population Fragmented Nuclei (%) [7]: 26%
Population Healthy Nuclei (%) [7]: 64%
Population Hoechst High Intensity Objects (%) [7]: 2%
Population Membrane Permeable-Phenotype (%) [7]: 7%
Population Mitochondria Different-Phenotype (%) [7]: 3%
Population Mitotic Cells (%) [7]: 11%
Population Normal (%) [7]: 97%
Population Pyknosed Nuclei (%) [7]: 8%
Population Tubulin-Different-Phenotype (%) [7]: 3%
Total Cell Count [7]: 298
Population Apoptotic (%) [8]: 53%
Population Fragmented Nuclei (%) [8]: 16%
Population Healthy Nuclei (%) [8]: 72%
Population Hoechst High Intensity Objects (%) [8]: 0%
Population Mitochondria Different-Phenotype (%) [8]: 6%
Population Mitotic Cells (%) [8]: 46%
Population Normal (%) [8]: 100%
Population Pyknosed Nuclei (%) [8]: 11%
Population Tubulin-Different-Phenotype (%) [8]: 6%
Total Cell Count [8]: 111
Population Apoptotic (%) [9]: 93%
Population Fragmented Nuclei (%) [9]: 16%
Population Healthy Nuclei (%) [9]: 74%
Population Hoechst High Intensity Objects (%) [9]: 2%
Population Membrane Permeable-Phenotype (%) [9]: 5%
Population Mitochondria Different-Phenotype (%) [9]: 1%
Population Mitotic Cells (%) [9]: 6%
Population Normal (%) [9]: 97%
Population Pyknosed Nuclei (%) [9]: 8%
Population Tubulin-Different-Phenotype (%) [9]: 1%
Total Cell Count [9]: 368
Population Apoptotic (%) [10]: 78%
Population Fragmented Nuclei (%) [10]: 11%
Population Healthy Nuclei (%) [10]: 79%
Population Hoechst High Intensity Objects (%) [10]: 3%
Population Membrane Permeable-Phenotype (%) [10]: 4%
Population Mitochondria Different-Phenotype (%) [10]: 3%
Population Mitotic Cells (%) [10]: 21%
Population Normal (%) [10]: 96%
Population Pyknosed Nuclei (%) [10]: 9%
Population Tubulin-Different-Phenotype (%) [10]: 2%
Total Cell Count [10]: 253
Population Apoptotic (%) [11]: 97%
Population Fragmented Nuclei (%) [11]: 19%
Population Healthy Nuclei (%) [11]: 68%
Population Hoechst High Intensity Objects (%) [11]: 2%
Population Membrane Permeable-Phenotype (%) [11]: 6%
Population Mitochondria Different-Phenotype (%) [11]: 2%
Population Mitotic Cells (%) [11]: 2%
Population Normal (%) [11]: 97%
Population Pyknosed Nuclei (%) [11]: 12%
Population Tubulin-Different-Phenotype (%) [11]: 4%
Total Cell Count [11]: 396
Population Apoptotic (%) [12]: 82%
Population Fragmented Nuclei (%) [12]: 16%
Population Healthy Nuclei (%) [12]: 73%
Population Hoechst High Intensity Objects (%) [12]: 1%
Population Membrane Permeable-Phenotype (%) [12]: 4%
Population Mitochondria Different-Phenotype (%) [12]: 1%
Population Mitotic Cells (%) [12]: 17%
Population Normal (%) [12]: 98%
Population Pyknosed Nuclei (%) [12]: 10%
Population Tubulin-Different-Phenotype (%) [12]: 0%
Total Cell Count [12]: 170
